# Assay results from different studies.
# Lines come from different studies, so protocols differ.
# Target: Serine/threonine-protein kinase Nek1 (NEK1, Homo sapiens, UniProt Q96PY6)
# Residues used in one study (Q96PY6 1-1258): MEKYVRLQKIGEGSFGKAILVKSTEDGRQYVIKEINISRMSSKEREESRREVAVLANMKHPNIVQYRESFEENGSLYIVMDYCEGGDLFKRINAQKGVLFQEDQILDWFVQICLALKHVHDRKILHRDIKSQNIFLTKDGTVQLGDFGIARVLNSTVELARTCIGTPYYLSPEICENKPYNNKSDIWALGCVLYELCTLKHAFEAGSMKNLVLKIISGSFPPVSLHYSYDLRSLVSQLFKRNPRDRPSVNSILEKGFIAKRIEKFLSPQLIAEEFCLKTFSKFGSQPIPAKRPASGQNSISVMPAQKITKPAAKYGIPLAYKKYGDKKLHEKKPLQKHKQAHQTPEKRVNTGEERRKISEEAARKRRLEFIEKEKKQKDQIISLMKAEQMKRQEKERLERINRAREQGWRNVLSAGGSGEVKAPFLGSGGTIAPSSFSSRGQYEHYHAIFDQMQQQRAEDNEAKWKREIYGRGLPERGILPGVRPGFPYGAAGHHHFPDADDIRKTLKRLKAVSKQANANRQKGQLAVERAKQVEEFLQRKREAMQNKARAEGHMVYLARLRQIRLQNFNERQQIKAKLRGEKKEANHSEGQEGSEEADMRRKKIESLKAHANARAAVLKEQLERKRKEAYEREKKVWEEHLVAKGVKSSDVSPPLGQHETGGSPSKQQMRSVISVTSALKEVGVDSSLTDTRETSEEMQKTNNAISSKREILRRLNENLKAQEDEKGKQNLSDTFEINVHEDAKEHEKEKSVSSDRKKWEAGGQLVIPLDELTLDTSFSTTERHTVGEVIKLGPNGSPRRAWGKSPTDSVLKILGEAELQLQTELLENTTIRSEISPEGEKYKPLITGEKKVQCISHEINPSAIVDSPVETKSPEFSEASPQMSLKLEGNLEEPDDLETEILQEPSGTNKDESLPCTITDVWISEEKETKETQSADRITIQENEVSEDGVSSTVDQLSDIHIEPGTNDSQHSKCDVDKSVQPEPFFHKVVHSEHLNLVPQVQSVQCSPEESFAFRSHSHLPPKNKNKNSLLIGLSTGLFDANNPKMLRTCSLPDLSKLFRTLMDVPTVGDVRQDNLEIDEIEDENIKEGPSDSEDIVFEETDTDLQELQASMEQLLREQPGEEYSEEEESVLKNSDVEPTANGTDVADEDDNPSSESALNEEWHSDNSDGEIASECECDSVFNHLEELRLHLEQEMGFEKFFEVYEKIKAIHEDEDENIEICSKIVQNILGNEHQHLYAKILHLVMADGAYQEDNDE
Compound,read-out,action,method,cells,concentration,endpoint,result
Nc1ncc(-c2nc(N3CCOCC3)nc(N3CCOCC3)n2)c(C(F)F)n1,binding,,competition with immobilised ligand,,10 µM,remaining binding,99%
COc1ncccc1-c1cnn2ccc(N3CCN(C(=O)OC(C)C)CC3)nc12,binding,,competition with immobilised ligand,,1 µM,remaining binding,100%
COCc1c(-c2cc3cc(C)cc(OC)c3s2)c2c(N)ncnn2c1CN1CCNC(=O)C1,cell-free assay,,competition with immobilised ligand,,1 µM,inhibition,78%
Cc1nn(C)cc1-c1nc2c(N3CCN(Cc4ccc(Cl)cc4)CC3)c(Cl)cnc2[nH]1,binding,,competition with immobilised ligand,,1 µM,remaining binding,82%
Cn1cc(-c2cccc(N3CCc4c(sc5c4CC(C)(C)C5)C3=O)c2CO)cc(Nc2ccncn2)c1=O,enzyme activity,inhibitor,,,1 µM,inhibition,5%
CCN1CCN(Cc2ccc(NC(=O)c3ccc(C)c(/C=C/c4cnc5[nH]ccc5c4OC)c3)cc2C(F)(F)F)CC1,target engagement in cells,inhibitor,chemoproteomics,A-375,50 nM,inhibition,-17%
CC(C)(C)c1cc(C=C(C#N)C#N)cc(Br)c1O,enzyme activity,inhibitor,,,0.5 µM,remaining activity,97.7%
O=C(NCc1ncc(C(F)(F)F)cc1Cl)c1ccc2c(c1)C1(CCS(=O)(=O)CC1)[C@@H](C1CC1)N2S(=O)(=O)c1ccc(F)cc1,cell-free assay,,competition with immobilised ligand,,1 µM,remaining binding,96%
Cn1cc(-c2cc(F)cc(N3CCn4c(cc5c4CCCC5)C3=O)c2CO)cc(Nc2ccc(N3CCN(C4COC4)CC3)cn2)c1=O,enzyme activity,inhibitor,,,0.1 µM,inhibition,-3%
Cn1cncc1[C@](O)(COc1ccc(C#N)cc1-c1ccc(OC(F)(F)F)cc1)c1ccc(C#N)cc1,cell-free assay,,competition with immobilised ligand,,1 µM,remaining binding,80%
COc1cc(Nc2ncc(F)c(Nc3ccc4c(n3)NC(=O)C(C)(C)O4)n2)cc(OC)c1OC,binding,,competition with immobilised ligand,,10 µM,inhibition,96%
O=c1[nH]c2ccccc2n1C1CCN(Cc2ccc(-c3[nH]c4cc5ncnc5cc4nc3-c3ccccc3)cc2)CC1,cell-free assay,,,,0.5 µM,remaining signal,101%
